RGS4 inh: human RGS4 inhibition | B-score at 10 µM | HEK293 M3R/RGS4 inducible, Fluo-4 calcium flux; stronger effect = higher value; triggered by carbachol at its EC20 | hit rate 0.45% among 310,000 | P49798 | AID 463165;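 active means B-score, a plate-corrected calcium signal, over three deviations above library mean, with baseline fluorescence within five deviations of library mean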;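 further: RGS4 expression induced by doxycycline in cells with stable M3 receptor; B-score is computed from the integrated fluorescence ratio over baseline after carbachol; higher B-score means a larger calcium signal and so more RGS4 inhibition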
Target sequence (P49798 whole entry, looked up): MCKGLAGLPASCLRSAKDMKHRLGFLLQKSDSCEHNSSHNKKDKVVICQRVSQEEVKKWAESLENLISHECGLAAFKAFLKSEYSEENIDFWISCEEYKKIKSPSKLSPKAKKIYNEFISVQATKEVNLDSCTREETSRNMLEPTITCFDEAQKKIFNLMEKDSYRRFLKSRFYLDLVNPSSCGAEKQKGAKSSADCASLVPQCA
MrgX1 antagonist: human MrgX1 receptor antagonism, primary screen | Q96LB2 | MRGX1-HEK293 calcium flux, Fluo-4, BAM8-22 antagonism; stronger effect = lower value | B-score at 10 µM | hit rate 1.3% among 310,000 | AID 588676;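 active means calcium-response B-score plate-corrected more than 3 library SD below zero, starting fluorescence within 5 deviations, no agonist response on first addition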;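 further: peak minus trough fluorescence over baseline after final BAM8-22 challenge near maximal dose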
Target sequence (Q96LB2 whole entry, looked up): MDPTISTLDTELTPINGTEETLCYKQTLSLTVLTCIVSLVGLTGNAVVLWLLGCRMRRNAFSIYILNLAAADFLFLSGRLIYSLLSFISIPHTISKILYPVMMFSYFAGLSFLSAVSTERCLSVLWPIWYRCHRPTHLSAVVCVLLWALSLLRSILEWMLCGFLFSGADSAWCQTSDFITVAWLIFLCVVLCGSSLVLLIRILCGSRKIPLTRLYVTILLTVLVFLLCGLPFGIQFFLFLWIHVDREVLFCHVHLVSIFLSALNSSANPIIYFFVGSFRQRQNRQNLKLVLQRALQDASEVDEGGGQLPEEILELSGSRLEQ
MrgX1 PAM: allosterically activates human MrgX1 receptor signaling; MrgX1-HEK293, Fluo-4 calcium flux, FDSS; stronger effect = higher value; B-score at 10 µM; hit rate 0.63% among 310,000; AID 588675;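 active means plate-corrected calcium response at least 3 library SD above typical, normal starting fluorescence, not activating the receptor alone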;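 further: compound read alongside a low EC10 to EC30 dose of BAM8-22 agonist; peak minus trough fluorescence over baseline measured at the second addition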
RGS4 pot: RGS4 potentiation or activation; HEK293 M3R/inducible RGS4, carbachol calcium flux Fluo4; stronger effect = lower value; B-score at 10 µM; AID 463111; hit rate 0.92% among 310,000;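 active means B-score of the integrated calcium signal more than 4 SD below the library mean, with starting fluorescence not abnormally high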;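 further: negative B-score means reduced calcium response which marks RGS4 activation or potentiation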
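Material: Inducible-RGS4 HEK293 cells carrying M3 receptor; also added: carbachol at ECmax as muscarinic agonist stimulus; incubation: compound preincubation 20 min at room temperature before agonist; signal: Fluo4-AM (2 µM) calcium-flux fluorescence, kinetic read; measure: integrated calcium ratio converted to B score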
MrgX1 ag: human MrgX1 receptor agonism, primary screen. Q96LB2. MrgX1-HEK293 cells, Fluo-4 calcium fluorescence, agonist mode; stronger effect = higher value. B-score at 10 µM. hit rate 0.44% among 310,000. AID 588627;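 active means calcium response B-score plate-corrected fluorescence ratio at least 3 library SD, with starting fluorescence B-score inside 5 SD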
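Assay system: MrgX1-expressing HEK293 cells / Amount: fifteen thousand cells per well / Doses: test compound in the initial addition of three / Timing: cells plated overnight, dye loaded 0.5 h 37 °C, 0.5 h room temperature / Technique: kinetic calcium dye fluorescence, Fluo-4 NW / Control set: positive and negative controls per plate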
An asterisk follows results filed as active; i = inactive; nt = not tested or not shown. In the library only some 3.5% were active in any assay of this set; here they are far more common.

SMILES | RGS4 inh | MrgX1 antagonist | MrgX1 PAM | RGS4 pot | MrgX1 ag
S=C(NCCC(c1ccccc1)c1ccccc1)Nc1ccc(Cl)cc1 | i | i | i | -7.9* | i
COc1ccccc1/C=N/NC(=O)NC12CC3CC(CC(C3)C1)C2 | i | i | i | i | i
O=C(NCCc1ccccn1)c1cc(-c2cccc3ccccc23)nc2ccccc12 | i | i | i | i | i
CC(=O)c1ccccc1NC(=O)COC(=O)/C=C/c1ccc(OC(F)F)cc1 | i | i | i | i | i
Cc1ccc(C(=O)OCCc2sc[n+](Cc3ccccc3)c2C)cc1 | i | i | i | -9.1* | i
COc1ccc(/C=N/Nc2nc(-c3cccc(S(=O)(=O)N4CCCC4)c3)cs2)cc1OC | i | i | i | i | i
Fc1ccc(N=c2ssnc2Cl)c(F)c1 | i | i | i | i | 35*
CC(C)c1c(Cl)c(O)c(-c2ccccc2)c(=O)n1-c1ccc(F)cc1 | i | -5.3* | i | i | i
COc1ccccc1C1=NNC(=Nc2cccc(S(=O)(=O)N(C)C)c2)SC1 | i | -5* | i | i | i
Cc1ccc(S(=O)(=O)CC(O)COc2ccc(C#N)cc2)cc1 (centres undefined) | i | i | i | i | i
C=CCN1C(=O)N/C(=C/c2ccc(N3CCOCC3)o2)C1=O | i | -5.1* | i | i | i
COc1ccc(/C=C\C(=O)Oc2cccc(/C=N/NC(=O)Cc3ccc(OC)c(OC)c3)c2)cc1 | i | -5.5* | i | i | i
O=C(N/N=C/c1cc(Br)c(Br)o1)c1cccnc1 | i | -6* | i | i | i
Cn1c2ccccc2c(=O)c2c(=O)n(C3CCCCCC3)c(C3CCCCC3)nc21 | i | nt | nt | i | nt
COc1ccc(/C=C2\Oc3cc(OCC(N)=O)ccc3C2=O)cc1OC | i | -5.4* | i | -8.2* | i
O=C(CSc1nc2ccccc2c(=O)n1-c1ccc(F)cc1F)c1c[nH]c2ccccc12 | i | -5.1* | i | i | i
CCn1c(=O)c2c3c(sc2n2c(=S)[nH]nc12)CCC3 | i | i | i | i | i
CCCCn1c2ccc(C)cc2c2nnc(SCCN3CCCCC3)nc21 | i | i | i | -12* | i
Cc1ccc(CNC(=O)CNC(=O)c2ccc(Br)o2)cc1 | i | i | i | i | i
COc1cccc(C2CCCCN(C)C2=O)c1 (centres undefined) | i | i | i | i | i
COCCNC(=O)CN(C(=O)CCC(=O)Nc1ccccn1)c1cc(C)ccc1C | i | i | i | i | i
CCn1c(SCC(=O)Nc2ccc(F)cc2)nnc1-c1cnccn1 | i | i | i | i | i
COCc1c(C#N)c(NCCc2ccccc2)nc(C)c1[N+](=O)[O-] | i | -6.3* | i | i | i
COC(=O)CCCC(=O)N1CCCC(CNS(=O)(=O)c2ccc(OC)cc2)C1 (centres undefined) | i | -4.6* | i | i | i
CSCC[C@H](NC(=O)OC(C)(C)C)C(=O)N1CCC(C(=O)NCC(=O)Nc2ccc(C)cc2)CC1 | i | i | i | i | i
SMILES | RGS4 inh | MrgX1 antagonist | MrgX1 PAM | RGS4 pot | MrgX1 ag
Cc1cc(=O)[nH]c(N/N=C/c2ccc(C)o2)n1 | i | -6.6* | i | i | i
COc1ccc(OC)c(S(=O)(=O)N2CCC3(CC2)OCCN3S(=O)(=O)c2cccs2)c1 | i | i | i | -7.5* | i
CC(=O)c1ccc(NC(=O)C2CC(=O)N(C(C)C)C2)cc1 (centres undefined) | i | i | i | i | i
COc1cc(/C=C2/C(=O)NN(c3ccc(Cl)cc3)C2=O)cc(OC)c1O | i | i | i | i | 44*
N#C/C(C(N)=O)=C1/CCc2ccccc2N1 | i | -4.9* | i | i | i
C(=N\c1nc2ccccc2[nH]1)/c1cccs1 | i | i | i | i | 30*
CCOC(=O)C1=C(N)n2c(s/c(=C/c3ccco3)c2=O)=C(C(=O)OC)C1c1ccco1 (centres undefined) | i | -5.7* | i | i | i
O=C(NC1CC2CCCC(C1)N2C(=S)Nc1ccc(Cl)cc1)C1CC1 (centres undefined) | i | i | i | -7* | i
CCOc1ccc(NC2OCC(O)C(O)C2O)c([N+](=O)[O-])c1 (centres undefined) | i | -5.1* | i | i | i
COc1ccc(Oc2ccc(/C=C/C(=O)c3ccc(O)cc3)cc2[N+](=O)[O-])cc1 | i | -5.4* | i | i | i
Cc1cc2cc(C#N)c(N3CCN(S(C)(=O)=O)CC3)nc2cc1C | i | i | i | i | i
O=C(N/N=C/c1cc(Br)c(O)c(Br)c1)c1cc2c(ccc3ccccc32)o1 | i | i | i | -7.3* | i
O=[N+]([O-])c1ccccc1COc1ccc(Cl)c2cccnc12 | i | i | i | i | i
COc1ccc(CN(C(=O)c2cc3ccccc3oc2=O)C2CCS(=O)(=O)C2)cc1 (centres undefined) | i | i | i | i | i
Cc1noc(C)c1C(=O)Nc1cccc2ncccc12 | i | i | i | i | i
CC(=O)c1cn(C2OC(CO)C3OC(C)(C)OC32)c(=O)n(C)c1=O (centres undefined) | i | i | i | i | i
CCCCc1cc(=O)oc2cc(C)cc(OCC(=O)N3CCC(C(=O)O)(c4ccccc4)CC3)c12 | i | i | i | i | i
O=C(NCC1CCCO1)/C(=C\c1cccc([N+](=O)[O-])c1)NC(=O)c1ccccc1 (centres undefined) | i | -5.7* | i | i | i
COc1ccc(C(=O)N/C(=C\c2cccc([N+](=O)[O-])c2)C(=O)Nc2cccc(C(=O)O)c2)cc1 | i | -6.9* | i | i | i
CCN(CC)C(=O)Nc1ccc(Br)cc1 | i | i | i | i | i
O=C(N/N=C/c1ccncc1)c1ccc(NS(=O)(=O)c2cccs2)cc1 | i | i | 9.6* | i | i

Compound activity from PubChem BioAssay.
